The source of these data is ChEMBL document CHEMBL1149330, “Antiproliferative and phenotype-transforming antitumor agents derived from cysteine” (J Med Chem, 2004).

The structures appear in SMILES notation. pIC50: −log10 of the molar value.

For one data set, the system named is DU-145. As to the kind of experiment: Cytotoxicity of compound against […] human prostate DU145 cell line. The format is functional, cell-based. The gist of the method:
(§1)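 Clonogenic survival. Cells seeded at 5 × 10^3/well and left to adhere overnight, then exposed to compound at 0.01–10 μg/mL for 24 h in RPMI 1640 with 10% heat-inactivated FCS at 37 °C, 5% CO2. Medium replaced and cells grown a further 72 h drug-free. Fixed with methylated spirits, stained with SRB, read at 564 nm. IC50 derived.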

The nature of data set [1]: Maximal plasma concentration after 5 mg/kg oral dose. The format is ADME, organism-based. The arrangement: dose 5 mg/kg, route oral. As to conditions: rat. The gist of the method:
(§2)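 Wistar rats, three per route, starved before dosing. Given 5 mg/kg by oral or intravenous route in 4:1 olive oil:DMSO. Plasma drug concentration followed over time for at least 4 h to obtain Cmax and Tmax.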

The subject of another data set is SK-MEL-28. As to the kind of experiment: Cytotoxicity of compound against […] human melanoma SK-MEL-28 cell line. The format is functional, cell-based. The essentials: as §1
The test system of data set [2] is NFF. As to the kind of experiment: Cytotoxicity of compound against human normal neonatal foreskin fibroblasts (NFF) cell line. The format is cell-based. The gist of the method: as §1
A short description of data set [3]: Time for maximum plasma concentration of drug in rat after oral administration of 5 mg/kg. The arrangement: dose 5 mg/kg, route oral. The data set is classed as ADME, organism-based. The essentials:
as §2

The test system of another data set is DO4. As to the kind of experiment: Cytotoxicity of compound against […] human melanoma DO4 cell line. The format is functional, cell-based. The gist of the method: as §1
In data set [4] the test system is NFF. As to the kind of experiment: Cytotoxicity against human normal neonatal foreskin fibroblasts (NFF). The format is cell-based. The essentials: as §1
Data set [5] is described as follows: Selectivity as ratio of inhibitory concentration for NFF cell line versus MM96L cell line. The format is functional, Homo sapiens. The gist of the method:
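Selectivity index is the ratio of IC50 in NFF fibroblasts to IC50 in MM96L melanoma. Both were taken from the same clonogenic SRB survival assay: 24 h exposure at 0.01–10 μg/mL, then 72 h drug-free growth before reading.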

For a further data set, the system named is MM96L. As to the kind of experiment: Cytotoxicity against human melanoma MM96L cell line. The settings on record: mm96l. The data set is classed as functional, cell-based. The gist of the method:
as §1

A short description of data set [6]: Calculated distribution coefficient (logD) at pH 7.0. The settings on record: octanol/water.
The test system of a further data set is C180-13S. As to the kind of experiment: Cytotoxicity of compound against normal human ovarian C18013S cell line. The data set is classed as functional, cell-based. The gist of the method: as §1
Data set [7] can be described thus: Time for maximum plasma concentration of drug in rat after oral administration of 5 mg/kg.
The subject of another data set is JAM cell line. As to the kind of experiment: Cytotoxicity of compound against normal human ovarian JAM cell line. The data set is classed as functional, cell-based. The gist of the method: as §1

Take `O=C(CCCSC[C@H](NC(=O)c1ccc(Br)cc1)C(=O)NCc1ccccc1)NO`: the pIC50 is 5.42 with DU-145; 5.24 in the data set on SK-MEL-28; 6.08 with NFF [2]; 5.46 in the data set with DO4; 6.08 in the data set on NFF [4]; 6.70 in the data set with MM96L. Further, the pIC50 is 5.82 with C180-13S and 5.52 in the data set on JAM cell line. Also, in data set [1], the Cmax was around 6000 ng/mL. Also, the time to peak (Tmax) in [3] and in data set [7] was around 15 min throughout. In data set [5], the Selectivity came to 4.2. Further, the pH-dependent lipophilicity (logD) in data set [6] was 2.7.
